These results are taken from ChEMBL document CHEMBL1155459, “On-bead screening of a combinatorial fumaric acid derived peptide library yields antiplasmodial cysteine protease inhibitors with unusual peptide sequences” (J Med Chem, 2009).

The inhibition is the relative decrease from the control value, in per cent. The Ki is a measure of affinity in units of concentration, obtained from inhibition or displacement. For orientation: IC50 means the midpoint of a concentration-inhibition curve.

The source made the active and inactive calls. No cut-off for these calls is given here. Peptide text beside a SMILES is read from it.

The target of assay [1] is Rhodesain (Trypanosoma brucei rhodesiense) (UniProt Q95PM0). The assay is described as follows: Inhibition of Trypanosoma brucei rhodesiense recombinant rhodesain at 200 uM.
The next assay has as its target Procathepsin L (Bos taurus, UniProt P25975). The assay is described as follows: Inhibition of bovine spleen cathepsin L. In short, it runs like this:
(§1)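 Cathepsin L (bovine spleen) or B (human liver) hydrolysis of Cbz-Phe-Arg-AMC (40 μM) followed by fluorescence for 5-10 min without preincubation at 0.1-80 μM inhibitor, 10% DMSO final.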

Assay [2] is described as follows: Inhibition of Plasmodium falciparum recombinant falcipain-2 expressed in Escherichia coli after 20 min using Cbz-Phe-Arg-AMC as substrate by spectrofluorometry. Particulars: in the assay text read “over 5-10 min” for “after 20 min”. An outline of the steps: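 Continuous assay without preincubation. Recombinant falcipain-2 in 50 mM acetate pH 5.5, 5 mM EDTA, 200 mM NaCl, 5 mM DTT, 10% DMSO final; Cbz-Phe-Arg-AMC (40 μM, Km 21.5 μM) or Cbz-Leu-Arg-AMC (25 μM, Km 8.4 μM). Fluorescence monitored 5-10 min at 0.1-80 μM inhibitor. Ki from Dixon plot, corrected to zero substrate; at least two independent assays.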

Assay [3] can be described thus: Inhibition of Plasmodium falciparum falcipain-2 after 12 hrs by fluorescence spectroscopy-based on-bead assay. Set-up: concentration or dose not given beside the values. The conditions noted are these: concentration not given here. In short, it runs like this: (§2)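 Library members on resin (PEGA, theoretical loading 0.40 mmol/g; added as DMSO suspension, 0.64 mM final inhibitor) preincubated with enzyme 12 h, then Cbz-Phe-Arg-AMC 40 μM added; AMC release followed by fluorescence (ex 380/em 460 nm). Kinetics compared with inhibitor-free amino-PEGA resin.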

The subject of assay [4] is Plasmodium falciparum. The assay is described as follows: Inhibition of Plasmodium falciparum recombinant falcipain-2 expressed in Escherichia coli at 100 uM after 20 min by spectrofluorometry. An outline of the steps:
(§3)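 Single-point screen at 100 μM inhibitor (final). Recombinant enzyme in 50 mM acetate pH 5.5, 5 mM EDTA, 200 mM NaCl, 5 mM DTT, 10% DMSO final; Cbz-Phe-Arg-AMC 40 μM (or Cbz-Leu-Arg-AMC 25 μM) hydrolysis followed by fluorescence (ex 380/em 460 nm). % inhibition = 100(1 − vi/vc) from progress-curve slopes vs DMSO control; at least two independent assays.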

The target in assay [5] is Rhodesain (Trypanosoma brucei rhodesiense) (UniProt Q95PM0). The assay is described as follows: Inhibition of Trypanosoma brucei rhodesiense recombinant rhodesain at 100 uM. An outline of the steps: as §3
For assay [6], the system named is Trypanosoma brucei brucei. Briefly: Antitrypanosomal activity against Trypanosoma brucei brucei. The assay is classed as functional, organism-based.
The target of assay [7] is T1, Cathepsin B (Homo sapiens, UniProt P07858). Briefly: Inhibition of human liver cathepsin B at 100 uM.
Assay [8] concerns the target T1, Cathepsin B. Briefly: Inhibition of human liver cathepsin B. An outline of the steps: as §1
The subject of assay [9] is Plasmodium falciparum. The assay is described as follows: Antiplasmodial activity against Plasmodium falciparum FCBR by fluorometric method. The format is functional, organism-based, FCBR/Columbia. The conditions noted are these: Plasmodium falciparum, FCBR/Columbia; read-out: IC50.
Assay [10] concerns the target T1, Cathepsin B. Briefly: Inhibition of human liver cathepsin B at 200 uM measured after dialysis. In short, it runs like this:
(§4)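 Human liver cathepsin B activity measured with 200 μM inhibitor before and after 3 h of continuous dialysis against assay buffer, to test reversibility.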

For a further assay, the target named is Rhodesain (Trypanosoma brucei rhodesiense, UniProt Q95PM0). The assay is described as follows: Inhibition of Trypanosoma brucei rhodesiense recombinant rhodesain.
In assay [11] the target is Rhodesain (Trypanosoma brucei rhodesiense) (UniProt Q95PM0). Briefly: Inhibition of Trypanosoma brucei rhodesiense rhodesain after 12 hrs by fluorescence spectroscopy-based on-bead assay. Also noted: concentration or dose not given beside the values. The conditions noted are these: concentration not given here. In short, it runs like this: as §2
Assay [12] concerns the target T1, Cathepsin B. The assay is described as follows: Inhibition of human liver cathepsin B at 200 uM measured before dialysis. In short, it runs like this: as §4
Assay [13] in a line: Inhibition of Plasmodium falciparum recombinant falcipain-2 expressed in Escherichia coli […] using Cbz-Leu-Arg-AMC as substrate by spectrofluorometry.
Assay [14] in a line: Inhibition of Plasmodium falciparum falcipain-2 by fluorescence enzyme assay.

Rhodesain (Trypanosoma brucei rhodesiense), sequence (Q95PM0 1-450): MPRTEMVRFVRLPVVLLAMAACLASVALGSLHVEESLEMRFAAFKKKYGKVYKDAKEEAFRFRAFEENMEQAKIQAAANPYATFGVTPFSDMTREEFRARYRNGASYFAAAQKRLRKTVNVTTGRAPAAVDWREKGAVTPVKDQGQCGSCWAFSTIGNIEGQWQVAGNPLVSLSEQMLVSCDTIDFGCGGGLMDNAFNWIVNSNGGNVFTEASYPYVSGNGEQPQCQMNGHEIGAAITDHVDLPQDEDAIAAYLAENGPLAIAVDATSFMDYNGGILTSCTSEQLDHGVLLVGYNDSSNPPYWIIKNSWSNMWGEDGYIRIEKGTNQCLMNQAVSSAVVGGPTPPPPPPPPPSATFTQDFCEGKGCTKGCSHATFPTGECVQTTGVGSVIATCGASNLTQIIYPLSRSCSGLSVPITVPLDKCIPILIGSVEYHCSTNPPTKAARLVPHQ
Rhodesain, sequence (Q95PM0 whole entry): as the sequence (Q95PM0 1-450) above
Procathepsin L, sequence (P25975 whole entry): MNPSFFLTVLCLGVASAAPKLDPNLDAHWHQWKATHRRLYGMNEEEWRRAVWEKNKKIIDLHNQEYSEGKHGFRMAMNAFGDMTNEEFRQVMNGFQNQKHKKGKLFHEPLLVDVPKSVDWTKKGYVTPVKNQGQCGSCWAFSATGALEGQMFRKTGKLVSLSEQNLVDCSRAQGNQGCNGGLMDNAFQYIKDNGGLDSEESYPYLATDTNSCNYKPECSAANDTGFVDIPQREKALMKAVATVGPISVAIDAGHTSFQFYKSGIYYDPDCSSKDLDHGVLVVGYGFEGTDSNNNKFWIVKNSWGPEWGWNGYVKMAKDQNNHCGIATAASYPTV

In the case of `N=C(N)c1ccc(OCCCCCOc2ccc(C(=N)N)cc2)cc1`, the inhibition in assay [1] turned out to be 28%.

On to `CC(C)[C@H](NC(=O)[C@@H](NC(=O)[C@@H](NC(=O)[C@H](CC(N)=O)NC(=O)/C=C/C(=O)NCC(=O)NCC(=O)N[C@@H](Cc1ccccc1)C(=O)O)C1CCCCC1)C(C)C)C(N)=O` (HELM PEPTIDE1{[O=C(/C=C/C(=O)[*:2])NCC(=O)NCC(=O)N[C@@H](Cc1ccccc1)C(=O)O].N.[O=C([C@@H](N[*:1])C1CCCCC1)[*:2]].V.V.[am]}$$$$V2.0), for which the Ki at Procathepsin L turned out to be 37.5 µM; in assay [2] it was 5.2 µM; on Cathepsin B [8], 1.4 µM; on Rhodesain, 0.08 µM. Also, the inhibition in [3] was determined as 61%; with Plasmodium falciparum [4], 90%; in assay [5], 96%; against Cathepsin B [7], 100%; at Cathepsin B [10], 73%; in [11], 46%. The same compound came in with an inhibition at Cathepsin B [12] of 74%. For the same compound, the IC50 entry was “Not Active” in [6] and 32 µM in the assay on Plasmodium falciparum [9].

For `CC(=O)NC[C@H](NC(=O)/C=C/C(=O)NCC(=O)NCC(=O)N[C@@H](Cc1ccccc1)C(=O)O)C(=O)N[C@@H](CC(C)C)C(=O)N[C@@H](CC(C)C)C(=O)N[C@H](C(N)=O)C(C)C` (HELM PEPTIDE1{[O=C(/C=C/C(=O)[*:2])NCC(=O)NCC(=O)N[C@@H](Cc1ccccc1)C(=O)O].[O=C([C@H](CN[*:3])N[*:1])[*:2]].L.L.V.[am]}|PEPTIDE2{[ac]}$PEPTIDE1,PEPTIDE2,2:R3-1:R2$$$V2.0), the Ki at Procathepsin L worked out at 40 µM; in assay [13], 11.8 µM; at Rhodesain it was 1.8 µM. Also, the inhibition in assay [3] came to 54%; with Plasmodium falciparum [4], 79%; in assay [5], 87%; in assay [11] it was 60%. Besides, the inhibition entry on Cathepsin B [7] was “inactive”.

Regarding `CC(C)C[C@H](NC(=O)[C@H]1O[C@@H]1C(=O)O)C(=O)NCCCCN=C(N)N` [E-64], the Ki in [14] was determined as 0.29 µM.
